In brackets after ≈: the same amount, converted by molar mass. Read-outs that look alike come from different tables or passages of the source. Marks after values point to notes of the source that are not given here.
Assays:
[1] = system: Klebisiella spp.; test: MIC, Klebisiella spp.; assay type: cell-based
[2] = system: E. coli C291-b1; test: MIC, E. coli C291-b1; assay type: cell-based
[3] = system: K. pneumoniae BARB 105; test: MIC, K. pneumoniae BARB 105; assay type: cell-based
[4] = system: P. aeruginosa T15464 (MDR); test: MIC, P. aeruginosa T15464; assay type: cell-based
[5] = system: A. baumanii ATCC9955; test: MIC, A. baumanii ATCC9955; assay type: cell-based
[6] = system: S. typhimurium SL1344; test: MIC, S. typhimurium SL1344; assay type: cell-based
[7] = system: E. coli MC4100; test: Bacteriostatic effect; assay type: cell-based
[8] = target: H+-ATPase (Escherichia coli, UniProt P0ABB0+P0ABB4); test: In vitro ATPase activity, H+-ATPase; assay type: biochemical; conditions: read-out: ATPase activity IC50
[9] = target: SpuB ATPase (Pseudomonas aeruginosa, UniProt Q9I6J3); test: In vitro ATPase activity, SpuB; assay type: biochemical; conditions: read-out: ATPase activity IC50
[10] = target: PaSecA (Pseudomonas aeruginosa, UniProt Q9LCT3); conditions: read-out: Protein translocation IC50; PaSecA-liposomes; published RB; cited from earlier work
[11] = system: Shigella flexneri ATCC12022; test: Bacteriostatic effect; assay type: cell-based
How it was run: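 Broth microdilution per CLSI guidelines: LB with 0.2% glucose, exponential-phase cells (OD600 ≈ 0.5), 2% DMSO final. Permeabilizer, where added, was PMBN 25 μg/mL or NAB7061 4 μg/mL. Incubated 24 h at 37 °C with shaking at 250 rpm. Run in triplicate in three separate experiments. MIC is the lowest concentration with no growth.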

[12] = system: E. coli NR698; test: Bacteriostatic effect; assay type: cell-based; conditions: Addition None
[13] = Klebisiella spp., Addition None
[14] = Klebisiella spp., NAB7061 4 μg/mL
[15] = E. coli C291-b1, NAB7061 4 μg/mL
[16] = K. pneumoniae BARB 105, NAB7061 4 μg/mL
[17] = K. pneumoniae BARB 105, PMBN 25 μg/mL
[18] = P. aeruginosa T15464 (MDR), NAB7061 4 μg/mL
[19] = P. aeruginosa T15464 (MDR), PMBN 3 μg/mL
[20] = Pseudomonas aeruginosa, read-out: MIC100
[21] = A. baumanii ATCC9955, NAB7061 4 μg/mL
[22] = A. baumanii ATCC9955, PMBN 25 μg/mL
[23] = Acinetobacter baumannii, ATCC9955
[24] = S. typhimurium SL1344, NAB7061 4 μg/mL
[25] = S. typhimurium SL1344, PMBN 25 μg/mL
[26] = Salmonella enterica, TYPHIMURIUM
[27] = Klebisiella spp., PMBN 25 μg/mL

Chain of H+-ATPase (P0ABB0 whole entry): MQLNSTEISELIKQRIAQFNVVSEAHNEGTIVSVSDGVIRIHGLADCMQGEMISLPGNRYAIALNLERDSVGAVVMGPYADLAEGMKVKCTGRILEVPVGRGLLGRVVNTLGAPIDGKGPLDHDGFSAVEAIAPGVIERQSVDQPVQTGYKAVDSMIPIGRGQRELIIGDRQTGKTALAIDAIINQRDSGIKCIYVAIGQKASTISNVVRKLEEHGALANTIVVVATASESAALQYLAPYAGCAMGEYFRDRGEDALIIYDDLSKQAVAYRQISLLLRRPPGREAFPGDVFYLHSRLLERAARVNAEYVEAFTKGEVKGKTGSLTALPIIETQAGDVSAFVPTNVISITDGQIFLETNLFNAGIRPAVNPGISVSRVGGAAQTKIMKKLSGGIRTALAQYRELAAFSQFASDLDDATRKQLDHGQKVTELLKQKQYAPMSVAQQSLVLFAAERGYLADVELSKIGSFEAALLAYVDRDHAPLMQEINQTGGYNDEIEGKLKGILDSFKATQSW
Chain of H+-ATPase (P0ABB4 2-460): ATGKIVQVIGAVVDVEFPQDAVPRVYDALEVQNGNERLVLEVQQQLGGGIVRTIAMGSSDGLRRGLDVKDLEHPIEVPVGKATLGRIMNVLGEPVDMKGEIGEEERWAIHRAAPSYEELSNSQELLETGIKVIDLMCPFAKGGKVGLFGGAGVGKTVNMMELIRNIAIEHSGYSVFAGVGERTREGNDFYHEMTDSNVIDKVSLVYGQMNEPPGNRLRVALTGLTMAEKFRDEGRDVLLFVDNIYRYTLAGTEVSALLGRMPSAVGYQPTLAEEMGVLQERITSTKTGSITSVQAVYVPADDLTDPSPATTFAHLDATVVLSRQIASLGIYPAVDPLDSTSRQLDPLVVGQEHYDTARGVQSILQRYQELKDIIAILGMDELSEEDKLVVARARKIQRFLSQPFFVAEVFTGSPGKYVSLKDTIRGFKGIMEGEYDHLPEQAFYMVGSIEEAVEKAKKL
Chain of H+-ATPase (P0ABA6 whole entry, further chain): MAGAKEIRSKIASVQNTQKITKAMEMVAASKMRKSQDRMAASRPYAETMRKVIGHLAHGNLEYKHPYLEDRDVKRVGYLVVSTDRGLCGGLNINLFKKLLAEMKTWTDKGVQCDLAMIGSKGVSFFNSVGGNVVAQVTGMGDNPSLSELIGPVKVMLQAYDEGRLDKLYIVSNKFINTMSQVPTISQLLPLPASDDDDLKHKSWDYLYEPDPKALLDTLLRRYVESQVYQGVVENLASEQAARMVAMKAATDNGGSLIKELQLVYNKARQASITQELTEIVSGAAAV
Chain of PaSecA (Q9LCT3 whole entry): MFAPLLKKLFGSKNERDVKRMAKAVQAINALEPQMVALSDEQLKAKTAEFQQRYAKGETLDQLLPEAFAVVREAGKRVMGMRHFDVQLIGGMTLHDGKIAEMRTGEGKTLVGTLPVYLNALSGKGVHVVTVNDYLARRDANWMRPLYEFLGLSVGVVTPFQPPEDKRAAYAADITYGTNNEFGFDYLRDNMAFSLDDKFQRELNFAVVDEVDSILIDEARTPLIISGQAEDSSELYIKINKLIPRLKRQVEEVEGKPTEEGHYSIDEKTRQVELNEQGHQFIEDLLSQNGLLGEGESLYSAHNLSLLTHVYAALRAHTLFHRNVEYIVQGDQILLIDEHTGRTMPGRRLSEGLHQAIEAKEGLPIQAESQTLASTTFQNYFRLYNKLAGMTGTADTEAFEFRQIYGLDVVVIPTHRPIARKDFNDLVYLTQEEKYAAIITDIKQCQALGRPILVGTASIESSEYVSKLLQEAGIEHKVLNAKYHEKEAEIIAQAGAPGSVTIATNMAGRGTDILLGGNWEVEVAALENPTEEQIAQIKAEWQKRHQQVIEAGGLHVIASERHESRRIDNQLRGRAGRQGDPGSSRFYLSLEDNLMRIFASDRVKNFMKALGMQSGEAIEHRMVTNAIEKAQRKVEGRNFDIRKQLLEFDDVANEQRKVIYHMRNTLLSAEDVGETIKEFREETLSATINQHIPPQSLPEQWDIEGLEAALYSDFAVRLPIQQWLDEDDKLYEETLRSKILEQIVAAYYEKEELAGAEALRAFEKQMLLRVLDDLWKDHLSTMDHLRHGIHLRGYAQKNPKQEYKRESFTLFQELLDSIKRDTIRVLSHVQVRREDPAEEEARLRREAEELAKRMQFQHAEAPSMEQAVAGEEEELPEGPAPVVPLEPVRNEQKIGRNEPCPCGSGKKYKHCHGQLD

Row | MIC [4, 20] [µg/mL] | Structure (SMILES) | MIC [1, 13] | MIC [1, 14] | MIC [2, 15] | MIC ([2]; E. coli C291-b1, PMBN 25 μg/mL) | MIC [3, 16] | MIC [3, 17] | MIC [4, 18] | MIC [4, 19] | MIC [5, 21] | MIC [5, 22] | MIC [5, 23] [µg/mL] | MIC [6, 24] [µg/mL] | MIC [6, 25] [µg/mL] | MIC [6, 26] [µg/mL] | MIC [1, 27] | also measured
1 | > 1000 | CC1(C)S[C@@H]2[C@H](NC(=O)C(C(=O)O)c3ccccc3)C(=O)N2[C@H]1C(=O)O (stereo partly shown) [Carbenicillin] | >1,250 μg/mL | >1,250 μg/mL | >1,000 μg/mL | >1,000 μg/mL | >1,000 μg/mL | >1,000 μg/mL | >1,000 μg/mL | >1,000 μg/mL | >1,000 μg/mL | >1,000 μg/mL | > 1000 | >500 | >500 | > 500 | – | MIC [1]: > 1250 µg/mL; MIC ([2]; Escherichia coli, C291B1): > 1000 µg/mL; MIC ([3]; Klebsiella pneumoniae, BARB105): > 1000 µg/mL; MIC ([4]; Pseudomonas aeruginosa): > 1000 µg/mL
2 | – | O=C1OC2(c3cc(I)c(O)c(I)c3Oc3c2cc(I)c(O)c3I)c2c(Cl)c(Cl)c(Cl)c(Cl)c21 [RB, Rose Bengal] | >1,272 ^* μg/mL | >254 ^* μg/mL | >254 ^* μg/mL | 3.2 µg/mL (≈ 3.29 µM) | >254 ^* μg/mL | 25.4 µg/mL (≈ 26.1 µM) | 3.2 µg/mL (≈ 3.29 µM) | 0.4 µg/mL (≈ 0.411 µM) | 127.2 µg/mL (≈ 131 µM) | 80.6 µg/mL (≈ 82.8 µM) | – | 254 (≈ 261 µM) | 17 (≈ 17.5 µM) | – | >254 ^* μg/mL | MIC ([2]; E. coli C291-b1, Addition None): >1,272 ^* μg/mL; MIC ([7]; E. coli MC4100, Addition None): >1,272 ^* μg/mL; MIC ([7]; E. coli MC4100, NAB7061 4 μg/mL): 2.0 µg/mL (≈ 2.05 µM); MIC ([7]; E. coli MC4100, PMBN 25 μg/mL): 15.9 µg/mL (≈ 16.3 µM); MIC ([3]; K. pneumoniae BARB 105, Addition None): >1,272 ^* μg/mL; MIC ([4]; P. aeruginosa T15464 (MDR), Addition None): >1,272 ^* μg/mL; MIC ([5]; A. baumanii ATCC9955, Addition None): >1,272 ^* μg/mL; IC50 [8]: 60 µM; IC50 [9]: > 200 µM; IC50 [10]: 1000 nM; MIC ([6]; S. typhimurium SL1344, Addition None): >1,272 ^* μg/mL; MIC ([11]; Shigella flexneri ATCC12022, NAB7061 4 μg/mL): 1.6 µg/mL (≈ 1.64 µM); MIC ([11]; Shigella flexneri ATCC12022, PMBN 25 μg/mL): 7.5 µg/mL (≈ 7.7 µM); MIC [12]: 4.5 µg/mL (≈ 4.62 µM)
3 | – | CN[C@H](CC(C)C)C(=O)N[C@H]1C(=O)N[C@@H](CC(N)=O)C(=O)N[C@H]2C(=O)N[C@H]3C(=O)N[C@H](C(=O)N[C@H](C(=O)O)c4cc(O)cc(O)c4-c4cc3ccc4O)[C@H](O)c3ccc(c(Cl)c3)Oc3cc2cc(c3O[C@@H]2O[C@H](CO)[C@@H](O)[C@H](O)[C@H]2O[C@H]2C[C@](C)(N)[C@H](O)[C@H](C)O2)Oc2ccc(cc2Cl)[C@H]1O [Vancomycin] | 1000 µg/mL (≈ 690 µM) | 250 µg/mL (≈ 173 µM) | – | – | – | – | – | – | 250 µg/mL (≈ 173 µM) | 250 µg/mL (≈ 173 µM) | 250 (≈ 173 µM) | >250 | – | > 250 | 250 µg/mL (≈ 173 µM) | MIC ([2]; Escherichia coli, C291B1, E. coli C291-b1, Addition None): > 250 µg/mL; MIC ([2]; Escherichia coli, C291B1, E. coli C291-b1, NAB7061 4 μg/mL): 125 µg/mL (≈ 86.3 µM); MIC ([2]; Escherichia coli, C291B1, E. coli C291-b1, PMBN 25 μg/mL): 31 µg/mL (≈ 21.4 µM); MIC ([7]; Escherichia coli, MC4100, E. coli MC4100, Addition None): 250 µg/mL (≈ 173 µM); MIC ([7]; Escherichia coli, MC4100, E. coli MC4100, PMBN 25 μg/mL): 31.3 µg/mL (≈ 21.6 µM); MIC ([3]; Klebsiella pneumoniae, BARB105, K. pneumoniae BARB 105, Addition None): > 1000 µg/mL; MIC ([3]; Klebsiella pneumoniae, BARB105, K. pneumoniae BARB 105, NAB7061 4 μg/mL): 1000 µg/mL (≈ 690 µM); MIC ([3]; Klebsiella pneumoniae, BARB105, K. pneumoniae BARB 105, PMBN 25 μg/mL): 500 µg/mL (≈ 345 µM); MIC ([4]; Pseudomonas aeruginosa, P. aeruginosa T15464 (MDR), Addition None): > 1000 µg/mL; MIC ([4]; Pseudomonas aeruginosa, P. aeruginosa T15464 (MDR), NAB7061 4 μg/mL): > 1000 µg/mL; MIC ([4]; Pseudomonas aeruginosa, P. aeruginosa T15464 (MDR), PMBN 3 μg/mL): 31 µg/mL (≈ 21.4 µM); MIC ([4]; Pseudomonas aeruginosa, read-out: MIC100, clinical MDR P. aeruginosa strain T15464): > 1000 µg/mL; MIC ([11]; Shigella flexneri, ATCC12022, Shigella flexneri ATCC12022, Addition None): > 250 µg/mL; MIC ([11]; Shigella flexneri, ATCC12022, Shigella flexneri ATCC12022, NAB7061 4 μg/mL): 250 µg/mL (≈ 173 µM); MIC ([11]; Shigella flexneri, ATCC12022, Shigella flexneri ATCC12022, PMBN 25 μg/mL): 62.5 µg/mL (≈ 43.1 µM)
4 | > 1000 | CC[C@H]1OC(=O)[C@H](C)[C@@H](O[C@H]2C[C@@](C)(OC)[C@@H](O)[C@H](C)O2)[C@H](C)[C@@H](O[C@@H]2O[C@H](C)C[C@H](N(C)C)[C@H]2O)[C@](C)(O)C[C@@H](C)C(=O)[C@H](C)[C@@H](O)[C@]1(C)O [erythromycin] | – | – | – | – | – | – | – | – | – | – | – | – | – | – | – | –
